Experimental data: publication PMC12120886 (Plant Biotechnology Journal, 2025)

How the values were obtained:
LcTPS3 = experiment: malachite green phosphate-release assay, Michaelis-Menten fit; format: biochemical, Liriodendron chinense; conditions: 5 mM MgCl2, 50 mM MOPS pH 7.0 (optimum printed as pH 7.5), 35 °C, FPP 0-25 μM
Summary of the method: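 Recombinant His-tagged enzyme was expressed from pET-28a(+) in E. coli BL21(DE3) pLysS, induced with 1 mM IPTG at 16 °C for 16 h, and bead-purified. FPP (0–25 μM) was reacted with 5 mM MgCl2 in 50 mM MOPS pH 7.0 at 35 °C for 15 min. Phosphatase-released phosphate was read by malachite green at 620 nm. Km came from a Michaelis–Menten fit of initial velocity versus [FPP].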

STpGMAS = biological target: T1, STpGMAS (Tanacetum parthenium, UniProt F8UL80); experiment: GC-MS of germacrene A from yeast expressing the synthase with ERG20; format: cell-based; conditions: S. cerevisiae JCR27, endogenous FPP
T1 sequence (F8UL80 1-559): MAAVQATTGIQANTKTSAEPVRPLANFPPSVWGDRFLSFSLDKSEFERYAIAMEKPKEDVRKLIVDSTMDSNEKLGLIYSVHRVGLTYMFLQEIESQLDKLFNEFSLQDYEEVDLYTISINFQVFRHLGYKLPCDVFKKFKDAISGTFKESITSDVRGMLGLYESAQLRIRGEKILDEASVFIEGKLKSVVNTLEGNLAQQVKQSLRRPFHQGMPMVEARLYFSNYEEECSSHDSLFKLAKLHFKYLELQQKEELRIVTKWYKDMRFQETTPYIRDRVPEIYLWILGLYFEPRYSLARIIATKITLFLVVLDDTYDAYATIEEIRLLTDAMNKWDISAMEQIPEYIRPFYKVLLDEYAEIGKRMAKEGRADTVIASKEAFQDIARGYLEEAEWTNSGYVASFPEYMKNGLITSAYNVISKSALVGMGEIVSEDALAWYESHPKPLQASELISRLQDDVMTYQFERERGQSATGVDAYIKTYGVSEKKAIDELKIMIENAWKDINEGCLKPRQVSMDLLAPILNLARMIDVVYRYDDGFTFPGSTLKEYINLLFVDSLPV

LsLTC2 = biological target: T2, LsLTC2 (Lactuca sativa, UniProt Q8S3A5); experiment: as above; format: cell-based; conditions: S. cerevisiae JCR27, endogenous FPP
T2 sequence (Q8S3A5 1-557): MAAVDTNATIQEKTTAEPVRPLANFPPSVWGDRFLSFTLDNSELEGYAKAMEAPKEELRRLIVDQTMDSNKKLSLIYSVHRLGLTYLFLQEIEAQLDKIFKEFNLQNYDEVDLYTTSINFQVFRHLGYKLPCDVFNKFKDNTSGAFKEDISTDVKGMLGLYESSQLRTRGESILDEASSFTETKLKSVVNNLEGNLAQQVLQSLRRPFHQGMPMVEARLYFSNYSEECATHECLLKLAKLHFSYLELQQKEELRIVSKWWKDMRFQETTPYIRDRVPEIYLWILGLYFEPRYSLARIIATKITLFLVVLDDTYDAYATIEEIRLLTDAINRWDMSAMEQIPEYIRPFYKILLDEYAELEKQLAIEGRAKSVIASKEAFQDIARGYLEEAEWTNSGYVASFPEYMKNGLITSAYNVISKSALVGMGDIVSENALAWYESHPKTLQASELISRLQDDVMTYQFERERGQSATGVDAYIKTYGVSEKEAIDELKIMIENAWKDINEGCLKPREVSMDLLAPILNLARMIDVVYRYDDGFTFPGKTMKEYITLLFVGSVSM

Km (LcTPS3): 17.7 ± 0.47 µM
SMILES: CC(C)=CCC/C(C)=C/CC/C(C)=C/COP(=O)(O)OP(=O)(O)O [FPP]
GC-MS of germacrene A from yeast expressing the synthase with ERG20 (STpGMAS): co‐expressed LcTPS3, NPGAS, LsLTC2 and STpGMAS with a yeast–derived farnesyl diphosphate synthase (EGR20)
GC-MS of germacrene A from yeast expressing the synthase with ERG20 (LsLTC2): co‐expressed LcTPS3, NPGAS, LsLTC2 and STpGMAS with a yeast–derived farnesyl diphosphate synthase (EGR20)
